Measurements reported in ChEMBL document CHEMBL1240476, “Synthesis and antiproliferative activity of indolizinophthalazine-5,12-dione derivatives, DNA topoisomerase IB inhibitors” (Eur J Med Chem, 2010).

Experiments:
[1] = Cytotoxicity against human GLC82 cells after 48 hrs by MTT assay; assay type: functional, cell-based; conditions: GLC82, 48 h
[2] = system: NCI-H460; assay: Cytotoxicity against human NCI-H460 cells after 48 hrs by MTT assay; assay type: functional, cell-based; conditions: NCI-H460, 48 h
[3] = system: MCF7; assay: Cytotoxicity against human MCF7 cells after 48 hrs by MTT assay; assay type: functional, cell-based; conditions: MCF7, 48 h
[4] = Cytotoxicity against human MCF7/ADR cells after 48 hrs by MTT assay; assay type: functional, cell-based; conditions: NCI/ADR-RES
[5] = Inhibition of topoisomerase 1B-mediated relaxation of supercoiled pBR322 DNA at 125 uM after 30 mins by agarose gel electrophoresis
Summary of the method: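 TOP1-mediated relaxation of supercoiled DNA: enzyme and DNA incubated with serially diluted compound, 1 to 125 across four lanes. Controls were DNA without enzyme or drug, and DNA plus enzyme without drug. Read-out was the supercoiled versus relaxed DNA bands, scored as percent inhibition of TOP1 catalytic activity.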

[6] = Inhibition of topoisomerase 1B-mediated relaxation of supercoiled pBR322 DNA at 1 uM after 30 mins by agarose gel electrophoresis
Summary of the method: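 TOP1 relaxation of supercoiled DNA was run with enzyme, DNA and serially diluted drug (1 to 125). Controls were DNA without enzyme or drug, and DNA plus enzyme without drug. Supercoiled and relaxed DNA bands were resolved by gel and compared.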

Row | Compound | IC50 [1] | IC50 [2] | IC50 [3] | IC50 [4] | inhibition [5] | inhibition [6]
1 | O=C1c2cnncc2C(=O)c2c1cc1ccccn21 | 10.8 µM | 11.4 µM | 14.7 µM | 11.7 µM |  | 
2 | COC(=O)c1c2c(n3ccccc13)C(=O)c1cnncc1C2=O | 13.7 µM | 9.94 µM | 23.7 µM | 17 µM |  | 
3 | CCOC(=O)c1c2c(n3cccc(C)c13)C(=O)c1cnncc1C2=O | 10.3 µM | 1.18 µM | 1.22 µM | 1.55 µM |  | 
4 | CCOC(=O)c1c2c(n3ccccc13)C(=O)c1cnncc1C2=O | > 25 µM | > 25 µM | > 25 µM | > 25 µM |  | 
5 | CC[C@@]1(O)C(=O)OCc2c1cc1n(c2=O)Cc2cc3ccccc3nc2-1 [CAMPTOTHECIN] | > 25 µM | > 25 µM |  |  | 73% | 
6 | CCOC(=O)c1c2c(n3cccc(O)c13)C(=O)c1cnncc1C2=O | 11.6 µM | 23.5 µM | 20.8 µM | > 25 µM |  | 
7 | CC(=O)c1c2c(n3ccccc13)C(=O)c1cnncc1C2=O | 24.7 µM | 21.3 µM |  | 11.2 µM |  | 
8 | CC(=O)c1c2c(n3cccc(F)c13)C(=O)c1cnncc1C2=O | 1.85 µM | 10.6 µM | 10.7 µM | 13.2 µM |  | 
9 | Cc1c2c(n3ccccc13)C(=O)c1cnncc1C2=O | 1.92 µM | 1.21 µM | 1.67 µM | 14.1 µM |  | 
10 | N#Cc1c2c(n3ccccc13)C(=O)c1cnncc1C2=O | 1.13 µM | 9.32 µM | 1.09 µM | 0.81 µM | 100% | 23%
11 | CCOC(=O)c1c2c(n3cccc(Cl)c13)C(=O)c1cnncc1C2=O | 1.09 µM | 1.44 µM | 1.2 µM | 1.6 µM |  | 
12 | CCOC(=O)c1c2c(n3cc(C)ccc13)C(=O)c1cnncc1C2=O | 9.87 µM | 11.1 µM | 12.2 µM | 18.7 µM |  | 
